According to ChEMBL document CHEMBL3102739, “Synthesis and antiproliferative activity of conformationally restricted 1,2,3-triazole analogues of combretastatins in the sea urchin embryo model and against human cancer cell lines” (Bioorg Med Chem, 2014):

How the values were obtained:
[1] = system: Paracentrotus lividus; test: Antimitotic activity against sea urchin embryo model assessed as cleavage arrest of fertilized egg compound treated at 8 to 20 mins post-fertilization and 45 to 55 mins prior to first mitotic cycle completion measured 2.5 to 5.5 hrs post-fertilization; format: functional
Procedure, shortened: (§1)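 Fertilized eggs are exposed 8–20 min after fertilization to 2-fold decreasing concentrations. Stocks are 10 mM in DMSO, then diluted 10-fold in 95% EtOH; final DMSO is at most 0.05% and EtOH at most 1%. Embryos are kept as a monolayer, up to 2000 embryos/mL, in filtered seawater at room temperature. The value is the threshold concentration giving cleavage alteration, embryo death before hatching or full mitotic arrest. Duplicates were run.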

[2] = system: Paracentrotus lividus; test: Antimitotic activity against sea urchin embryo model assessed as cleavage alteration of fertilized egg compound treated at 8 to 20 mins post-fertilization and 45 to 55 mins prior to first mitotic cycle completion measured 2.5 to 5.5 hrs post-fertilization; format: functional; procedure, shortened: as §1
[3] = system: Paracentrotus lividus; test: Antimitotic activity against sea urchin embryo free-swimming blastula model assessed as embryo spinning compound treated at 8 to 10 hrs post-fertilization measured after 0.25 to 20 hrs; format: functional, Blastula stage
[4] = Growth inhibition of human NCI60 cells at 10 uM after 48 hrs by SRB assay; format: functional; settings: NCI60, 48 h, values are per cent of control

Row | Compound | EC [1] | EC [2] | EC [3] | growth, % of control at 10 µM [4]
1 | COc1ccc(-c2c(N)nnn2-c2cc(OC)c(OC)c(OC)c2)cc1 | >4 µM | 0.1 µM | >5 µM | 
2 | O=C(O)c1nnn(-c2cccc(Cl)c2)c1-c1ccccc1 | >4 µM | >4 µM | >4 µM | 
3 | COc1ccc(-c2c(C(N)=O)nnn2-c2cc(OC)c(OC)c(OC)c2)cc1 | >4 µM | >4 µM | >4 µM | 101%
4 | CCOC(=O)c1nnn(-c2cccc(Cl)c2)c1-c1ccccc1 | >4 µM | >4 µM | >4 µM | 
5 | COc1ccc(-n2nnc(C(=O)O)c2-c2cc(OC)c(OC)c(OC)c2)cc1 | >4 µM | >4 µM | >4 µM | 104%
6 | COC(=O)c1nnn(-c2cc(OC)c(OC)c(OC)c2)c1-c1ccc(OC)cc1 | >4 µM | >4 µM | >4 µM | 
7 | Nc1nnn(-c2cccc(Cl)c2)c1-c1ccccc1 | >4 µM | >4 µM | >4 µM | 
8 | COc1cccc(-c2c(C#N)nnn2-c2cccc(Cl)c2)c1 | >4 µM | >4 µM | >4 µM | 92%
9 | COc1cc(-c2c(C#N)nnn2-c2cccc(Cl)c2)cc(OC)c1OC | 2 µM | 0.5 µM | >5 µM | 92.6%
10 | COc1cc(-c2c(C#N)nnn2-c2cc(OC)c(OC)c(OC)c2)cc(OC)c1OC | >4 µM | >4 µM | >4 µM | 98.8%
11 | COc1ccc(-c2c(C#N)nnn2-c2ccc(OC)cc2)cc1 | >4 µM | 4 µM | >4 µM | 96.7%
